Assay results reported in ChEMBL document CHEMBL1122242, “Phenylenebis(oxy)bis[2,2-dimethylpentanoic acid]s: agents that elevate high-density lipoproteins” (1983).
Where “and” joins values, the source holds several entries; their conditions need not be identical. Equal entries are not always repeated.

What was measured:
Format in all cases: functional
Rattus norvegicus [1] = assay: Hypolipidemic effects (high-density lipoprotein (HDL) cholesterol) in male rats at 12.50 mg/kg; conditions: dose 12.5 mg/kg
How it was run: (§1)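 Head-to-head oral dosing at 12.5, 25 and 50 mg/kg daily […] in male rats kept on a high lipid diet, alongside gemfibrozil reference. Plasma lipid fractions and liver weight expressed as % change vs controls.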

Rattus norvegicus [2] = assay: Hypolipidemic effects(liver weight) in male rats at 25 mg/kg; how it was run: as §1
Rattus norvegicus [3] = assay: Hypolipidemic effects(plasma TG) in male rats at 25 mg/kg; how it was run: as §1
Rattus norvegicus [4] = assay: Hypolipidemic effects(liver weight) in male rats at 12.50 mg/kg; conditions: dose 12.5 mg/kg; how it was run: as §1
Rattus norvegicus [5] = assay: Hypolipidemic effects (high-density lipoprotein (HDL) cholesterol) in male rats at a dose of 50 mg/kg; Compound was screening orally at 50 mg/Kg
How it was run: (§2)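 Male rats, 10 per group, fed 7 days on chow with 10% fat (5.5% added peanut oil), 1.5% cholesterol and 0.1% cholic acid. Oral gavage on days 4-7 in 4% acacia, usually 50 mg/kg daily. Fasted overnight, killed day 8, atrial blood into EDTA. Plasma cholesterol, TG and HDL cholesterol (after MnCl2/heparin precipitation) by Autoanalyzer. % change vs controls, Student's t test.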

Rattus norvegicus [6] = assay: Hypolipidemic effects(plasma cholesterol) in male rats at 50 mg/kg; how it was run: as §1
Rattus norvegicus [7] = assay: Hypolipidemic effects (Low-density lipoprotein (LDL) cholesterol) in male rats at 50 mg/kg; how it was run: as §1
Rattus norvegicus [8] = assay: Hypolipidemic effects(plasma cholesterol) in male rats at a dose of 50 mg/kg; how it was run: as §2
Rattus norvegicus [9] = assay: Hypolipidemic effects(plasma TG) in male rats at a dose of 50 mg/kg; how it was run: as §2
Rattus norvegicus [10] = assay: Hypolipidemic effects (Low-density lipoprotein (LDL) cholesterol) in male rats at a dose of 50 mg/kg; Compound was screening orally at 50 mg/Kg; how it was run: as §2
Rattus norvegicus [11] = assay: Hypolipidemic effects(plasma TG) in male rats at 50 mg/kg; how it was run: as §1
Rattus norvegicus [12] = assay: Hypolipidemic effects (high-density lipoprotein (HDL) cholesterol) in male rats at 25 mg/kg; how it was run: as §1
Rattus norvegicus [13] = assay: Hypolipidemic effects(liver weight) in male rats at 50 mg/kg; how it was run: as §1
Rattus norvegicus [14] = assay: Hypolipidemic effects (Low-density lipoprotein (LDL) cholesterol) in male rats at 12.50 mg/kg; conditions: dose 12.5 mg/kg; how it was run: as §1
Rattus norvegicus [15] = assay: Hypolipidemic effects as the ratio of (HDL/LDL) in male rats at dose 25 mg/kg.
How it was run: (§3)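 Male rats on a high lipid diet, dosed orally […] at 12.5, 25 or 50 mg/kg, with gemfibrozil reference. HDL/LDL (VLDL included) ratio from densitometry of polyacrylamide gel electrophoresis patterns of plasma. Expressed as % change vs controls.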

Rattus norvegicus [16] = assay: Hypolipidemic effects (high-density lipoprotein (HDL) cholesterol) in male rats at 12.5 mg/kg; how it was run: as §1
Rattus norvegicus [17] = assay: Hypolipidemic effects(liver weight) in male rats at 12.5 mg/kg; how it was run: as §1
Rattus norvegicus [18] = assay: Hypolipidemic effects as the ratio of (HDL/LDL) in male rats at dose 12.5 mg/kg.; how it was run: as §3
Rattus norvegicus [19] = assay: Hypolipidemic effects as the ratio of (HDL/LDL) in male rats at dose 50 mg/kg.; how it was run: as §3
Rattus norvegicus [20] = assay: Hypolipidemic effects (Low-density lipoprotein (LDL) cholesterol) in male rats at 25 mg/kg; how it was run: as §1
Rattus norvegicus [21] = assay: Hypolipidemic effects(plasma cholesterol) in male rats at 12.50 mg/kg; conditions: dose 12.5 mg/kg; how it was run: as §1
Rattus norvegicus [22] = assay: Hypolipidemic effects (high-density lipoprotein (HDL) cholesterol) in male rats at 50 mg/kg; how it was run: as §1
Rattus norvegicus [23] = assay: Hypolipidemic effects(plasma TG) in male rats at 12.50 mg/kg; conditions: dose 12.5 mg/kg; how it was run: as §1
Rattus norvegicus [24] = assay: Hypolipidemic effects (high-density lipoprotein (HDL) cholesterol) in male rats at 50 mg/kg orally; conditions: route oral; how it was run: as §1
Rattus norvegicus [25] = assay: Hypolipidemic effects(plasma cholesterol) in male rats at 25 mg/kg; how it was run: as §1
Rattus norvegicus [26] = assay: Hypolipidemic effects (high-density lipoprotein (HDL) cholesterol) in male rats; Compound was screening orally at 50 mg/Kg; how it was run: as §2
Rattus norvegicus [27] = assay: Hypolipidemic effects(plasma TG) in male rats;Compound was screening orally at 50 mg/Kg; how it was run: as §2
Rattus norvegicus [28] = species on record: Rattus norvegicus; assay: Hypolipidemic effects(liver weight) in male rats; how it was run: as §2
Rattus norvegicus [29] = assay: Hypolipidemic effects(plasma cholesterol) in male rats;Compound was screening orally at 50 mg/Kg; how it was run: as §2
Rattus norvegicus [30] = species on record: Rattus norvegicus; assay: Hypolipidemic effects (low-density lipoprotein (LDL) cholesterol) in male rats; how it was run: as §2

Cc1ccc(C)c(OCCCC(C)(C)C(=O)O)c1 [GEMFIBROZIL]
Change (Rattus norvegicus [1]): 134% | Change (Rattus norvegicus [2]; 25 mg/kg): 10% and 8% and 9% and 11% | Change (Rattus norvegicus [3]; 25 mg/kg): 64% [middle of 5 runs] | Change (Rattus norvegicus [4]): 7% | Change (Rattus norvegicus [5]): 339% | Change (Rattus norvegicus [6]; 50 mg/kg): -26% and -29% | Change (Rattus norvegicus [7]): -42% | Change (Rattus norvegicus [8]): 0% | Change (Rattus norvegicus [9]): 233% | Change (Rattus norvegicus [10]): -32% | Change (Rattus norvegicus [11]; 50 mg/kg): 57% and 69% | Change (Rattus norvegicus [12]; 25 mg/kg): 215% and 257% and 171% and 236% and 246% | Change (Rattus norvegicus [13]; 50 mg/kg): 17% and 26% and 13% | Change (Rattus norvegicus [14]): -16% | Change (Rattus norvegicus [15]; 25 mg/kg): 214% [middle of 5 runs] | Change (Rattus norvegicus [16]): 88% and 134% and 116% and 133% | Change (Rattus norvegicus [17]): 7% and 4% | Change (Rattus norvegicus [18]; 12.5 mg/kg): 98% [middle of 5 runs] | Change (Rattus norvegicus [19]; 50 mg/kg): 364% and 594% and 405% | Change (Rattus norvegicus [20]; 25 mg/kg): -22% [middle of 4 runs] | Change (Rattus norvegicus [21]): 0% | Change (Rattus norvegicus [22]; 50 mg/kg): 498% and 306% | Change (Rattus norvegicus [23]): 45%

CC(C)(CCCCOc1ccc(OCCCCC(C)(C)C(=O)O)cc1)C(=O)O
Change (Rattus norvegicus [1]): 81% | Change (Rattus norvegicus [2]): 14% | Change (Rattus norvegicus [3]): 0% | Change (Rattus norvegicus [24]): 1477% | Change (Rattus norvegicus [4]): 4% | Change (Rattus norvegicus [6]): 0% | Change (Rattus norvegicus [11]): -20% | Change (Rattus norvegicus [12]): 227% | Change (Rattus norvegicus [13]): 36% | Change (Rattus norvegicus [14]): -40% | Change (Rattus norvegicus [15]): 339% | Change (Rattus norvegicus [25]): -35% | Change (Rattus norvegicus [18]): 180% | Change (Rattus norvegicus [19]): 1722% | Change (Rattus norvegicus [20]): -50% | Change (Rattus norvegicus [21]): -33% | Change (Rattus norvegicus [22]): 1477% | Change (Rattus norvegicus [23]): -16%

CC(C)(CCCOc1ccc(SCCCC(C)(C)C(=O)O)cc1)C(=O)O
Change (Rattus norvegicus [1]): 74% | Change (Rattus norvegicus [2]): 6% | Change (Rattus norvegicus [26]): 628% | Change (Rattus norvegicus [3]): 37% | Change (Rattus norvegicus [27]): -40% | Change (Rattus norvegicus [4]): 0% | Change (Rattus norvegicus [28]): 18% | Change (Rattus norvegicus [29]): -44% | Change (Rattus norvegicus [12]): 232% | Change (Rattus norvegicus [14]): -25% | Change (Rattus norvegicus [15]): 302% | Change (Rattus norvegicus [25]): -22% | Change (Rattus norvegicus [18]): 101% | Change (Rattus norvegicus [19]): 785% | Change (Rattus norvegicus [20]): -40% | Change (Rattus norvegicus [30]): -51% | Change (Rattus norvegicus [21]): -19% | Change (Rattus norvegicus [23]): 0%
